Measurements reported in ChEMBL document CHEMBL1127800, “Asimin, asiminacin, and asiminecin: novel highly cytotoxic asimicin isomers from Asimina triloba” (J Med Chem, 1994).
Values after ≈ are worked out from the molar mass of the structure shown.

Experiments:
[1] = Tested for cytotoxicity by using brine shrimp lethality test; format: organism-based; conditions: artemia, in vivo
HT-29 = experiment: Tested in vitro for cytotoxicity against H-29 colon cancer cells; format: functional; conditions: Homo sapiens, read-out: ED50 (the source's name)
Outline: (§1)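 Seven-day in vitro cytotoxicity assay in human tumour cell lines (A-549 lung carcinoma, MCF-7 breast carcinoma, HT-29 colon carcinoma), run by standard protocols; adriamycin tested alongside.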

A549 = experiment: Tested in vitro for cytotoxicity against A-549 lung cancer cells; format: functional; conditions: Homo sapiens, read-out: ED50 (the source's name); outline: as §1
MCF7 = experiment: Tested in vitro for cytotoxicity against MCF-7 breast cancer cells; format: functional; conditions: Homo sapiens, read-out: ED50 (the source's name); outline: as §1

Which LC50 [1] does the source give for `CCCCCCCCCC[C@@H](O)[C@H]1CC[C@H]([C@H]2CC[C@H]([C@H](O)CCCCCCCCC[C@@H](C)CCC3=C[C@H](C)OC3=O)O2)O1` here?
The LC50 was 4600 µg/mL (≈ 7410 µM).

With `COc1cccc2c1C(=O)c1c(O)c3c(c(O)c1C2=O)C[C@@](O)(C(=O)CO)C[C@@H]3O[C@H]1C[C@H](N)[C@H](O)[C@H](C)O1` [DOXORUBICIN] as the compound, how does the LC50 [1] read?
Its LC50 is 0.257 µg/mL (≈ 0.473 µM).

What about the EC50 (HT-29) of the same compound?
The EC50 was 0.000153 µg/mL (≈ 0.000281 µM).

What about the EC50 (A549) of the same compound?
Its EC50 is 0.000104 µg/mL (≈ 0.000191 µM).

And the EC50 (MCF7)?
Its EC50 is 0.0176 µg/mL (≈ 0.0324 µM).

Which LC50 [1] does the source give for `CCCCCCCCCC[C@@H](O)[C@H]1CC[C@H]([C@H]2CC[C@H]([C@H](O)CCCCCCCCCC[C@H](O)CC3=C[C@H](C)OC3=O)O2)O1` here?
The LC50 was 0.0256 µg/mL (≈ 0.0411 µM).

What about the EC50 (A549) of the same compound?
The EC50 was 0.00843 µg/mL (≈ 0.0135 µM).

What about the EC50 (MCF7) of the same compound?
The EC50 was 0.852 µg/mL (≈ 1.37 µM).

Which LC50 [1] does the source give for `CCCCCCCCCC[C@@H](C(C)=O)[C@H]1CC[C@H]([C@H]2CC[C@H]([C@@H](CCCC[C@H](CCCC[C@@H](C)CCC3=C[C@H](C)OC3=O)C(C)=O)C(C)=O)O2)O1` here?
The LC50 was 0.0057 µg/mL (≈ 0.00797 µM).

For `CCCCCC[C@H](O)CCC[C@@H](O)[C@H]1CC[C@H]([C@H]2CC[C@H]([C@H](O)CCCCCCCCC[C@@H](C)CCC3=C[C@H](C)OC3=O)O2)O1`, which LC50 [1] is on record?
Its LC50 is 0.0049 µg/mL (≈ 0.00769 µM).
